Only some compounds are listed: those with a hit (about 4.9% of all), similar ones and a draw of the others.
WT yeast gro inh: growth inhibition of WT yeast, mitochondrial fusion screen | mitochondrial fusion phenotypic screen, WT strain | inhibition, % at 10 µM | 190,000 compounds, 2.1% hits | AID 1362; in the data active means inhibition above about 58%; tested in S. cerevisiae
NPY Y2 blocker: blocks the human neuropeptide Y Y2 receptor; P49146; NPY-Y2 expressing cells, antagonist mode; inhibition, % at 2.7 µM; 140,000 compounds, 0.99% hits; AID 793; in the data active means inhibition above about 17%;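 further: 0% = vehicle with agonist challenge and 100% = reference antagonist with challenge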
Target sequence (P49146 whole entry, looked up): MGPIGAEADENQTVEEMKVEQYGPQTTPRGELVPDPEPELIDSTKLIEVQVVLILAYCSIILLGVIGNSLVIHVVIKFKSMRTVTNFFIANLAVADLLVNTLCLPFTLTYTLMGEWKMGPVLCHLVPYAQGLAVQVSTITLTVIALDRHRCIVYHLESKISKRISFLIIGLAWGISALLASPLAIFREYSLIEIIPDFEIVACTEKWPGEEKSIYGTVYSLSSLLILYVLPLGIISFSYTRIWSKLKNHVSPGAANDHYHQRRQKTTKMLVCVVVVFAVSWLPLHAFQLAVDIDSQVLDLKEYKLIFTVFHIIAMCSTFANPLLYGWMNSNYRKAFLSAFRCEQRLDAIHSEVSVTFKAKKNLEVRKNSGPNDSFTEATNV
RAM inhibit: inhibitors of the yeast RAM network; S. cerevisiae dse1pr::URA3 reporter, 5-FOA growth OD615, 2 d; analog-sensitive cbk1-as2 kinase mutant strain; AID 868; inhibition, % at 50 µM; 190,000 compounds, 1.8% hits;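 active means inhibition above a set limit, 3 SD over mean compound inhibition, cut at about 8.4% in these data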;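 further: 0% = DMSO-only wells with no growth and 100% = 10 µM 1-NA-PP1 full growth; inhibition rescues growth on 5-FOA so higher OD means more RAM inhibition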
NPY Y1 blocker: antagonists of human neuropeptide Y receptor Y1 | inhibition, % at 3.6 µM | HEK293-CNG Y1 cells, membrane potential fluorescence; NPY at EC95, then isoproterenol | 200,000 compounds, 1% hits;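 active means inhibition above the campaign mean inhibition of all tested compounds plus 3 SD, cut at about 20% in these data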;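 further: 0% = DMSO wells given NPY plus isoproterenol and 100% = isoproterenol alone without NPY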
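Test system: HEK293 cells co-expressing NPY Y1 receptor and cyclic-nucleotide gated channel; Also added: NPY (25 nM), isoproterenol (1 µM), Ro 20-1724 (25 µM); Compound dosing: one concentration, 3.6 µM, in 0.4% DMSO; Timing: dye 3 h, compound 60 min room temperature, stimulation 45 min; Technique: Membrane-potential fluorescent dye readout.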
NPY2 pot ag: potentiators or agonists of human neuropeptide Y receptor Y2. cells expressing NPY-Y2, potentiator/agonist read-out. activation, % at 3.6 µM. 220,000 compounds, 0.45% hits. P49146. AID 1359; in the data active means activation above about 27%;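 further: cells stimulated with NPY near EC25 plus isoproterenol at EC100; 0% = vehicle plus submaximal agonist and 100% = vehicle plus saturating agonist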
NPY-Y1 PAM-ag: potentiators or agonists of human neuropeptide Y receptor Y1; P25929; NPY-Y1 expressing cells, potentiator/agonist activation; activation, % at 3.6 µM; 220,000 compounds, 0.37% hits; in the data active means activation above about 33%, passing the limit was not always enough;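 further: cells stimulated with NPY at EC10 then isoproterenol at EC100; 0% = low agonist plus stimulus and 100% = saturating agonist plus stimulus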
Starred values were filed as active, the others as inactive; . = no result shown.

SMILES | WT yeast gro inh | NPY Y2 blocker | RAM inhibit | NPY Y1 blocker | NPY2 pot ag | NPY-Y1 PAM-ag
CCc1ccccc1NS(=O)(=O)c1ccc2[nH]cc(C(=O)NCC3CCCO3)c(=O)c2c1 (configuration not stated) | -19.2 | -0.4 | 3.8 | -4.0 | -4.4 | 15.7
O=C(/C=C\c1ccc(-c2ccccc2)o1)c1ccccc1 | 4.3 | 0.7 | 9.6* | 4.2 | 3.7 | -11.0
COc1ccc(OC)c(-c2c3cc(O)c(=O)cc-3oc3cc(O)c(O)cc23)c1 | 58.3* | 5.8 | 6.5 | 4.9 | -1.5 | 13.4
Cc1cccc(NC(=S)N/N=C(\c2ccccc2)C(C)C)c1 | 73.3* | . | 2.5 | -0.2 | -5.8 | -1.9
CC(=O)c1c(C(C)=O)c(C)n(NC(=O)c2ccccc2O)c1C | 5.8 | 0.0 | 0.7 | 0.4 | 20.1 | 0.7
C=CCN(CC=C)c1nc2ccccc2nc1C(C#N)C(=O)OCCOC (configuration not stated) | 59.4* | 2.4 | 0.1 | 4.5 | -9.0 | -18.3
Cc1ccc(-c2nnc(SCCC(=O)N3CCOCC3)o2)cc1 | 2.6 | . | 0.1 | 2.4 | -9.8 | 10.0
OCc1nc2ccccc2n1/N=C/c1cccs1 | . | . | . | . | -5.5 | -2.3
O=C(CN(Cc1cccs1)C(=O)c1csnn1)NC1CCCC1 | -5.7 | 0.4 | 1.0 | 5.9 | 8.4 | -20.3
Cc1ccc(CN(Cc2ccco2)S(=O)(=O)c2ccc(S(=O)(=O)NCC3CCCO3)cc2)cc1 (configuration not stated) | -2.9 | 2.7 | 9.3* | 2.3 | -12.4 | -6.9
O=C(N/N=C/c1cccc(C(F)(F)F)c1)c1cc2c(s1)-c1ccccc1CC2 | 14.0 | 0.7 | 0.9 | -1.5 | -0.7 | -30.4
COC(=O)c1sccc1NC(=S)N1CCN(c2cccc(C)c2C)CC1 | 74.0* | 6.7 | 6.4 | 10.2 | 12.8 | -0.5
O=S(=O)(NCC(c1cccnc1)N1CCOCC1)c1ccc(Cl)cc1 (configuration not stated) | 0.0 | . | 3.5 | 0.7 | -3.3 | -2.3
CCC(C)c1ccccc1NC(=O)Cc1coc2cc3c(cc12)CCC3 (configuration not stated) | 36.5 | 2.0 | 9.5* | 1.4 | -6.9 | -4.3
CCOC(=O)c1c(C)n(C)c2ccc(O)c(CN(C)C)c12 | -4.3 | 5.1 | -0.8 | -5.0 | 69.6* | 75.1*
Nc1c(S(=O)(=O)c2ccccc2)c2nc3ccccc3nc2n1C1CC1 | 5.9 | . | 0.0 | 2.0 | -3.5 | -11.5
Cc1cc(=O)c2c(O)c(O)ccc2o1 | 12.6 | 1.4 | 2.0 | 0.8 | -2.7 | 5.0
CCCCOc1ccc(C(=O)O)cc1 | -10.8 | 5.3 | -0.8 | 6.3 | -8.3 | -14.1
Cc1ccc(C)c(N2CCN(c3cnn(-c4nc5ccccc5s4)c(=O)c3Cl)CC2)c1 | 3.6 | 3.3 | 9.1* | -3.9 | 4.3 | -20.6
c1csc(-c2csc3nc(CN4CCOCC4)nc(NCc4ccc5c(c4)OCO5)c23)c1 | 63.7* | 35.8* | 2.1 | 44.2* | -31.1 | -59.2
COc1ccc(OC)c(/C=N/N(C)c2ccccc2)c1 | 26.9 | 5.4 | 0.3 | 0.1 | 4.8 | -8.9
CC(=O)c1sc(N/N=C\c2ccc(Br)cc2)nc1C | 59.5* | -2.9 | 2.6 | -3.3 | 5.7 | 6.7
C=CCNC(=O)C(C)N1C(=O)c2ccccc2C1=O (configuration not stated) | -5.9 | 0.8 | -0.8 | -5.3 | -5.6 | -10.2
Cc1ccc(S(=O)(=O)Oc2ccccc2/C=N/NC(N)=S)cc1 | -10.0 | 6.7 | 9.1* | 7.4 | -4.3 | -7.4
Cc1cc(NC(=O)C2CCCCC2)nc2c1c(=O)oc1ccccc12 | 80.5* | -1.6 | 2.8 | 3.9 | -13.3 | 15.7
SMILES | WT yeast gro inh | NPY Y2 blocker | RAM inhibit | NPY Y1 blocker | NPY2 pot ag | NPY-Y1 PAM-ag
COc1ccc(Cn2c(SCc3ccccc3C)nc3cc(OC)c(OC)cc3c2=N)cc1 | -1.3 | 44.2* | 0.8 | 48.4* | 28.4 | -16.5
CCCNC(=O)NC(=O)COc1ccc2oc3ccccc3c2c1 | 22.8 | 7.9 | 2.7 | 9.9 | -22.9 | -20.1
O=C(O)CCN1C(=O)c2ccc(Oc3ccc4c(c3)C(=O)N(CCC(=O)O)C4=O)cc2C1=O | -10.6 | 0.2 | 10.4* | 1.9 | -8.5 | 0.3
CCCCOc1ccc(CONS(=O)(=O)c2ccc(NC(C)=O)cc2)cc1Cl | 73.9* | -1.3 | 4.2 | -7.7 | 18.0 | 18.9
CCOC(=O)c1sc2ccccc2c1OC(=O)c1ccc(C)cc1 | -2.7 | 12.1 | 8.7* | -1.2 | 4.6 | -6.7
CC(/C=C1\SC(=S)N(CC(=O)O)C1=O)=C\c1ccccc1 | . | . | . | . | -10.8 | 10.4
COc1ccc(Br)cc1C(=O)Nc1nnn(C)n1 | -2.1 | -1.5 | -0.1 | -4.8 | 3.8 | -9.4
COc1ccc(Nc2nc(C)c(-c3ccccc3)s2)cc1 | 66.0* | 3.5 | -0.8 | 3.4 | 16.8 | 17.5
Cc1ccc(NC(=O)NN2CCOCC2)cc1 | 5.3 | . | 1.1 | -3.0 | -8.5 | 7.6
COc1ccc(OC)c(NC(=O)C(=S)NC2CCCCC2)c1 | 73.6* | . | 8.7* | 3.8 | 1.8 | -18.0
CC(CCc1ccccc1)NC(=O)CN1CCN(c2ccc(O)cc2)CC1 (configuration not stated) | -10.9 | . | 0.5 | -5.4 | 5.9 | 15.3
CC(C)N(Cc1nc(-c2ccc(Cl)cc2)no1)C(=O)CCC1CCCC1 | 67.4* | 11.9 | 4.2 | 16.6 | -7.2 | -17.6
COC(=O)COc1ccc(/C=N/NC(=O)c2ccc(N(Cc3ccccc3)S(C)(=O)=O)cc2)cc1 | -8.1 | 0.0 | 0.5 | 2.2 | 30.8* | 60.9*
Cc1cc(/C=C2/NC(=O)N(Cc3ccccc3F)C2=O)c(C)n1C(C)C | -2.5 | -2.3 | 9.1* | -0.9 | -2.6 | -9.5
Cc1ccc2nc(NC(=O)C3CCCN(S(=O)(=O)c4cccc5nonc45)C3)sc2c1 (configuration not stated) | . | . | . | . | 22.8 | 39.8
O=C(CSc1nnc2n1CCCN2C(=S)Nc1ccc(Cl)cc1)c1ccccc1 | 65.3* | -0.5 | 3.1 | 0.3 | 8.0 | -2.6
CCN(CC)S(=O)(=O)c1ccc(C(=O)OCCNC(=O)c2cccnc2)cc1 | -27.6 | 4.2 | -0.1 | -2.9 | -5.9 | -4.9
CCOC(=O)c1c(NC(=O)c2cccs2)sc2c1CCN(C(=O)OCC)C2 | 63.3* | 2.4 | 3.4 | 14.3 | -7.0 | -38.8
CCCCN(CCCC)CP(=O)(c1ccccc1)c1ccccc1 | 18.2 | 26.3* | 0.0 | 27.5* | -8.0 | 9.4
Cc1cc(C)nc(-n2nc(C)c3c(C)c(C)c(C)nc32)n1 | 6.9 | 0.3 | 1.3 | 3.1 | -4.3 | -3.9
COc1cccc(C(=O)Nc2nc(-c3ccccc3)c(-c3ccccc3)o2)c1 | 73.7* | 2.5 | 3.8 | 2.4 | -10.0 | 2.5
CCOC(=O)c1c(C)nc2ccc(Cl)cc2c1-c1ccccc1 | 63.8* | 13.9 | 0.9 | 9.2 | -9.7 | -70.9
CC(=O)O/N=C1\C(=O)N(Cc2ccc(C)cc2)c2ccccc21 | 33.2 | . | -2.3 | 0.6 | -9.3 | 6.8

Screening data as filed in PubChem.
